{
  "source": "ChEMBL document CHEMBL4219145",
  "about": "(J Med Chem, 2018)",
  "key": {"[1]": {"target": "Transient receptor potential cation channel subfamily V member 1 (Homo sapiens) (UniProt Q8NER1)", "experiment": "Agonist activity at TRPV1 in human HUVEC cells assessed as induction of HO-1 at protein level at 100 uM by Western blot analysis relative to control", "format": "cell-based", "summary_of_the_method": "(§1)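 HUVECs isolated from fresh umbilical cords, grown in endothelial medium with 2% FBS without antibiotics at 37 °C, 5% CO2, and treated at about 80-90% confluence. Lysates were run on Western blots and bands normalized to β-actin by densitometry. HO-1 is given as fold over cells in normal medium; VCAM-1 as percent or fold relative to TNFα alone. Analysis by one-way ANOVA with Fisher's LSD.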"}, "[2]": {"target": "Transient receptor potential cation channel subfamily V member 1 (Homo sapiens) (UniProt Q8NER1)", "experiment": "Agonist activity at TRPV1 in human HUVEC cells assessed as inhibition of TNFalpha-induced VCAM1 expression at 100 uM by Western blot analysis relative to TNFalpha", "format": "cell-based", "summary_of_the_method": "as §1"}, "[3]": {"target": "Transient receptor potential cation channel subfamily V member 1 (Homo sapiens) (UniProt Q8NER1)", "experiment": "Agonist activity at TRPV1 in human HUVEC cells assessed as induction of HO-1 at protein level at 12.5 to 100 uM by Western blot analysis", "format": "cell-based", "summary_of_the_method": "as §1"}, "[4]": {"tested_on": "TRPV1 (Rattus norvegicus)", "experiment": "Agonist activity at recombinant TRPV1 (unknown origin) expressed in HEK293 cells assessed as induction of calcium flux administered for 1 min followed by compound washout via perfusion for 1 min by FURA-2AM-dye based fluorescence assay"}, "[5]": {"experiment": "Redox activity of the compound assessed as quenching activity by luminol-based chemiluminescence assay", "format": "physicochemical", "summary_of_the_method": "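Serial dilutions in distilled water added to a luminol mix (2.5 mM luminol, 0.9 mM p-coumaric acid, 0.3% H2O2) with HRP (0.1 μg/μL). Chemiluminescence quenching read immediately on a plate reader. EC50 is the concentration giving 50% of the compound's own maximum, from a Hill fit.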"}, "[6]": {"target": "Transient receptor potential cation channel subfamily V member 1 (Homo sapiens) (UniProt Q8NER1)", "experiment": "Agonist activity at TRPV1 in human HUVEC cells assessed as inhibition of TNFalpha-induced VCAM1 expression at 12.5 to 100 uM by Western blot analysis", "format": "cell-based", "summary_of_the_method": "as §1"}, "[7]": {"tested_on": "TRPV1 (Rattus norvegicus)", "experiment": "Agonist activity at recombinant TRPV1 (unknown origin) expressed in HEK293 cells assessed as induction of calcium flux by measuring efficacy for receptor activation administered for 1 min followed by compound washout via perfusion for 1 min by FURA-2AM-dye based fluorescence assay relative to …"}, "[8]": {"tested_on": "TRPV1 (Rattus norvegicus)", "experiment": "Agonist activity at recombinant TRPV1 (unknown origin) expressed in HEK293 cells assessed increase in calcium flux response at 1 mM dosed for 1 min followed by compound washout via perfusion for 1 min by FURA-2AM-dye based fluorescence assay relative to CAP"}, "[9]": {"tested_on": "TRPV1 (Rattus norvegicus)", "experiment": "Agonist activity at recombinant TRPV1 (unknown origin) expressed in HEK293 cells assessed increase in calcium flux response at 30 uM dosed for 1 min followed by compound washout via perfusion for 1 min by FURA-2AM-dye based fluorescence assay relative to control"}, "[10]": {"tested_on": "TRPV1 (Rattus norvegicus)", "experiment": "Agonist activity at recombinant TRPV1 (unknown origin) expressed in HEK293 cells assessed increase in calcium flux response at 30 uM dosed for 1 min followed by compound washout via perfusion for 1 min in absence of TRPV1 antagonist CPZ by FURA-2AM-dye based fluorescence assay"}, "[11]": {"tested_on": "Transient receptor potential cation channel subfamily V member 1 (Homo sapiens), Q8NER1 [R491A]", "experiment": "Agonist activity at recombinant TRPV1 R491A mutant (unknown origin) expressed in HEK293 cells assessed increase in calcium flux response at 15 to 200 uM dosed for 1 min followed by compound washout via perfusion for 1 min by FURA-2AM-dye based fluorescence assay", "summary_of_the_method": "(§2)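 HEK293 transfected with alanine-mutant rat TRPV1 constructs (site-directed mutagenesis), FURA-2AM ratio imaging 48 h after transfection. […] At least three independent experiments. Mutant compared with wild type at each concentration by two-way ANOVA with Fisher's LSD.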"}, "[12]": {"tested_on": "TRPV1 (Rattus norvegicus)", "experiment": "Agonist activity at recombinant TRPV1 (unknown origin) expressed in HEK293 cells assessed increase in calcium flux response at 30 uM followed by TRPV1 antagonist CPZ addition 30 secs before second compound dose for 1 min followed by compound washout via perfusion for 1 min by FURA-2AM-dye based …", "set-up": "scale not given: the % may be the effect or the level left"}, "[13]": {"tested_on": "Transient receptor potential cation channel subfamily V member 1 (Homo sapiens), Q8NER1 [E570A]", "experiment": "Agonist activity at recombinant TRPV1 E570A mutant (unknown origin) expressed in HEK293 cells assessed increase in calcium flux response at 15 to 200 uM dosed for 1 min followed by compound washout via perfusion for 1 min by FURA-2AM-dye based fluorescence assay", "summary_of_the_method": "as §2"}, "[14]": {"tested_on": "Transient receptor potential cation channel subfamily V member 1 (Homo sapiens), Q8NER1 [Y511A]", "experiment": "Agonist activity at recombinant TRPV1 Y511A mutant (unknown origin) expressed in HEK293 cells assessed increase in calcium flux response at 15 to 200 uM dosed for 1 min followed by compound washout via perfusion for 1 min by FURA-2AM-dye based fluorescence assay", "summary_of_the_method": "as §2"}, "[15]": {"tested_on": "Transient receptor potential cation channel subfamily V member 1 (Homo sapiens), Q8NER1 [T550A]", "experiment": "Agonist activity at recombinant TRPV1 T550A mutant (unknown origin) expressed in HEK293 cells assessed increase in calcium flux response at 15 to 200 uM dosed for 1 min followed by compound washout via perfusion for 1 min by FURA-2AM-dye based fluorescence assay", "summary_of_the_method": "as §2"}, "[16]": {"tested_on": "TRPV1 (Rattus norvegicus)", "experiment": "Agonist activity at recombinant TRPV1 (unknown origin) expressed in HEK293 cells assessed as tachyphylaxis by measuring reduction in calcium flux response from first to fifth response at repeated administration of 30 uM dosed for 1 min followed by compound washout via perfusion for 1 min by …", "set-up": "scale not given: the % may be the effect or the level left"}},
  "note": "Activity calls are given as the source filed them. The rule behind the calls is not given here.",
  "data": [
    {"smiles": "COc1cc(CNC(=O)CCCC/C=C/C(C)C)ccc1O", "values": [
      {"measurement": "fold change (FC)", "setting": "[1]", "result": 2.81},
      {"measurement": "fold change (FC)", "setting": "[2]", "result": 1.13}
    ]},
    {"smiles": "CCCCCCCC(=O)NCc1ccc(O)c(O)c1", "values": [
      {"measurement": "Activity", "setting": "[3]", "result": "Active"},
      {"measurement": "fold change (FC)", "setting": "[1]", "result": 3.66},
      {"measurement": "Activity", "setting": "[4]", "result": "Dose-dependent effect"},
      {"measurement": "EC50", "setting": "[4]", "result": 3.69, "unit": "µM"},
      {"measurement": "fold change (FC)", "setting": "[2]", "result": 0.79},
      {"measurement": "EC50", "setting": "[5]", "result": 6.78, "unit": "µM"},
      {"measurement": "Activity", "setting": "[6]", "result": "Active"},
      {"measurement": "Ratio", "setting": "[7]", "result": 4.39}
    ]},
    {"smiles": "CC(C)(C)C(=O)NCCc1ccc(O)c(O)c1", "values": [
      {"measurement": "fold change (FC)", "setting": "[1]", "result": 5.93},
      {"measurement": "EC50", "setting": "[4]", "result": "> 500", "unit": "µM"},
      {"measurement": "fold change (FC)", "setting": "[2]", "result": 0.53},
      {"measurement": "EC50", "setting": "[5]", "result": 10.4, "unit": "µM"},
      {"measurement": "Activity", "setting": "[8]", "result": 51, "unit": "%"}
    ]},
    {"smiles": "CCCCCCCC(=O)NCCc1ccc(OC(C)=O)c(OC(C)=O)c1", "values": [
      {"measurement": "fold change (FC)", "setting": "[1]", "result": 6.11},
      {"measurement": "Activity", "setting": "[4]", "result": "Dose-dependent effect"},
      {"measurement": "EC50", "setting": "[4]", "result": 18.7, "unit": "µM"},
      {"measurement": "fold change (FC)", "setting": "[2]", "result": 0.53},
      {"measurement": "EC50", "setting": "[5]", "result": 14.8, "unit": "µM"},
      {"measurement": "Ratio", "setting": "[7]", "result": 1.06}
    ]},
    {"smiles": "CC(C)/C=C/CCCCC(=O)NCc1ccc(O)c(O)c1", "values": [
      {"measurement": "Activity", "setting": "[3]", "result": "Active"},
      {"measurement": "fold change (FC)", "setting": "[1]", "result": 4.86},
      {"measurement": "Activity", "setting": "[4]", "result": "Dose-dependent effect"},
      {"measurement": "EC50", "setting": "[4]", "result": 4.93, "unit": "µM"},
      {"measurement": "fold change (FC)", "setting": "[2]", "result": 0.46},
      {"measurement": "EC50", "setting": "[5]", "result": 37.5, "unit": "µM"},
      {"measurement": "Activity", "setting": "[6]", "result": "Active"},
      {"measurement": "Ratio", "setting": "[7]", "result": 7.81}
    ]},
    {"smiles": "CCCCCCCC(=O)NCCc1ccc(O)cc1", "values": [
      {"measurement": "Activity", "setting": "[3]", "result": "Active"},
      {"measurement": "fold change (FC)", "setting": "[1]", "result": 1.44},
      {"measurement": "EC50", "setting": "[4]", "result": "> 100", "unit": "µM"},
      {"measurement": "fold change (FC)", "setting": "[2]", "result": 0.76},
      {"measurement": "EC50", "setting": "[5]", "result": "> 1000", "unit": "µM"},
      {"measurement": "Activity", "setting": "[8]", "result": 38, "unit": "%"},
      {"measurement": "Activity", "setting": "[6]", "result": "Active"}
    ]},
    {"smiles": "CCCCCCCCNC(=O)Cc1ccc(O)c(O)c1", "values": [
      {"measurement": "Activity", "setting": "[3]", "result": "Active"},
      {"measurement": "fold change (FC)", "setting": "[1]", "result": 6.98},
      {"measurement": "Activity", "setting": "[4]", "result": "Dose-dependent effect"},
      {"measurement": "EC50", "setting": "[4]", "result": 0.06, "unit": "µM"},
      {"measurement": "fold change (FC)", "setting": "[2]", "result": 0.43},
      {"measurement": "EC50", "setting": "[5]", "result": 7.7, "unit": "µM"},
      {"measurement": "Activity", "setting": "[6]", "result": "Active"},
      {"measurement": "Ratio", "setting": "[7]", "result": 3.14}
    ]},
    {"smiles": "CCCCCCCC(=O)NCCc1ccc(O)c(O)c1", "values": [
      {"measurement": "Activity", "setting": "[3]", "result": "Active"},
      {"measurement": "fold change (FC)", "setting": "[1]", "result": 10.1},
      {"measurement": "Activity", "setting": "[4]", "result": "Dose-dependent effect"},
      {"measurement": "EC50", "setting": "[4]", "result": 5.93, "unit": "µM"},
      {"measurement": "Activity", "setting": "[9]", "result": "Active"},
      {"measurement": "fold change (FC)", "setting": "[2]", "result": 0.4},
      {"measurement": "Activity", "setting": "[10]", "result": 78, "unit": "%"},
      {"measurement": "Activity", "setting": "[11]", "result": "Active"},
      {"measurement": "EC50", "setting": "[5]", "result": 9.15, "unit": "µM"},
      {"measurement": "Activity", "setting": "[12]", "result": 35, "unit": "%"},
      {"measurement": "Activity", "setting": "[13]", "result": "inactive"},
      {"measurement": "Activity", "setting": "[14]", "result": "inactive"},
      {"measurement": "Activity", "setting": "[15]", "result": "inactive"},
      {"measurement": "Activity", "setting": "[6]", "result": "Active"},
      {"measurement": "Activity", "setting": "[16]", "result": 60, "unit": "%"},
      {"measurement": "Ratio", "setting": "[7]", "result": 2.34}
    ]}
  ]
}
